Results as given in ChEMBL document CHEMBL5058577, “EUbOPEN Chemogenomics Library 2 (Multiplex)” (2022).

Tested on: U2OS
Test: Multiplex assay against U2OS
Format: toxicity, cell-based
Conditions: human
Outline: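 Cells stained live at seeding with Hoechst33342, BioTracker Green Microtubule Cytoskeleton Dye, MitoTracker Red and Annexin V Alexa Fluor 680 were imaged on a CQ1 microscope at 37°C and 5% CO2 after compound addition. Their classification by CellPathfinder machine-learning gating ran from Hoechst high-intensity objects versus normal cells, to healthy, pyknosed or fragmented nuclei among normal cells, to mitotic or apoptotic among pyknosed cells. Tubulin, mitochondrial-mass and membrane-permeability phenotypes are per cents of healthy-nucleus cells.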

[1] = 12 h, 1 µM, compound concentration 1 uM, replicate 1
[2] = 12 h, 1 µM, compound concentration 1 uM, replicate 2
[3] = 12 h, 10 µM, compound concentration 10 uM, replicate 1
[4] = 12 h, 10 µM, compound concentration 10 uM, replicate 2
[5] = 24 h, 1 µM, compound concentration 1 uM, replicate 1
[6] = 24 h, 1 µM, compound concentration 1 uM, replicate 2
[7] = 24 h, 10 µM, compound concentration 10 uM, replicate 1
[8] = 24 h, 10 µM, compound concentration 10 uM, replicate 2
[9] = 48 h, 1 µM, compound concentration 1 uM, replicate 1
[10] = 48 h, 1 µM, compound concentration 1 uM, replicate 2
[11] = 48 h, 10 µM, compound concentration 10 uM, replicate 1
[12] = 48 h, 10 µM, compound concentration 10 uM, replicate 2

## S=C(NCCCc1c[nH]cn1)NCCCN(Cc1ccc(Cl)c(Cl)c1)c1ccc(Br)cn1
[1]
  Population Apoptotic (%): 75%
  Population Fragmented Nuclei (%): 27%
  Population Healthy Nuclei (%): 63%
  Population Hoechst High Intensity Objects (%): 2%
  Population Membrane Permeable-Phenotype (%): 13%
  Population Mitochondria Different-Phenotype (%): 2%
  Population Mitotic Cells (%): 25%
  Population Normal (%): 97%
  Population Pyknosed Nuclei (%): 9%
  Population Tubulin-Different-Phenotype (%): 6%
  Total Cell Count: 228
[2]
  Population Apoptotic (%): 80%
  Population Fragmented Nuclei (%): 20%
  Population Healthy Nuclei (%): 68%
  Population Hoechst High Intensity Objects (%): 3%
  Population Membrane Permeable-Phenotype (%): 6%
  Population Mitochondria Different-Phenotype (%): 9%
  Population Mitotic Cells (%): 20%
  Population Normal (%): 96%
  Population Pyknosed Nuclei (%): 11%
  Population Tubulin-Different-Phenotype (%): 1%
  Total Cell Count: 93
[3]
  Population Apoptotic (%): 66%
  Population Fragmented Nuclei (%): 27%
  Population Healthy Nuclei (%): 46%
  Population Hoechst High Intensity Objects (%): 6%
  Population Membrane Permeable-Phenotype (%): 86%
  Population Mitochondria Different-Phenotype (%): 26%
  Population Mitotic Cells (%): 33%
  Population Normal (%): 93%
  Population Pyknosed Nuclei (%): 26%
  Population Tubulin-Different-Phenotype (%): 83%
  Total Cell Count: 220
[4]
  Population Apoptotic (%): 58%
  Population Fragmented Nuclei (%): 24%
  Population Hoechst High Intensity Objects (%): 0%
  Population Membrane Permeable-Phenotype (%): 84%
  Population Mitochondria Different-Phenotype (%): 60%
  Population Mitotic Cells (%): 41%
  Population Normal (%): 100%
  Population Pyknosed Nuclei (%): 29%
  Population Tubulin-Different-Phenotype (%): 89%
  Total Cell Count: 82
[5]
  Population Apoptotic (%): 81%
  Population Fragmented Nuclei (%): 22%
  Population Healthy Nuclei (%): 69%
  Population Hoechst High Intensity Objects (%): 3%
  Population Membrane Permeable-Phenotype (%): 11%
  Population Mitochondria Different-Phenotype (%): 3%
  Population Mitotic Cells (%): 18%
  Population Normal (%): 96%
  Population Pyknosed Nuclei (%): 8%
  Population Tubulin-Different-Phenotype (%): 9%
  Total Cell Count: 285
[6]
  Population Apoptotic (%): 100%
  Population Fragmented Nuclei (%): 30%
  Population Healthy Nuclei (%): 65%
  Population Hoechst High Intensity Objects (%): 1%
  Population Membrane Permeable-Phenotype (%): 7%
  Population Mitochondria Different-Phenotype (%): 5%
  Population Mitotic Cells (%): 0%
  Population Normal (%): 98%
  Population Pyknosed Nuclei (%): 4%
  Population Tubulin-Different-Phenotype (%): 3%
  Total Cell Count: 125
[7]
  Population Apoptotic (%): 62%
  Population Fragmented Nuclei (%): 33%
  Population Healthy Nuclei (%): 38%
  Population Hoechst High Intensity Objects (%): 5%
  Population Membrane Permeable-Phenotype (%): 59%
  Population Mitochondria Different-Phenotype (%): 17%
  Population Mitotic Cells (%): 37%
  Population Normal (%): 94%
  Population Pyknosed Nuclei (%): 28%
  Population Tubulin-Different-Phenotype (%): 54%
  Total Cell Count: 227
[8]
  Population Apoptotic (%): 60%
  Population Fragmented Nuclei (%): 29%
  Population Healthy Nuclei (%): 40%
  Population Hoechst High Intensity Objects (%): 2%
  Population Membrane Permeable-Phenotype (%): 77%
  Population Mitochondria Different-Phenotype (%): 32%
  Population Mitotic Cells (%): 39%
  Population Normal (%): 97%
  Population Pyknosed Nuclei (%): 29%
  Population Tubulin-Different-Phenotype (%): 64%
  Total Cell Count: 79
[9]
  Population Apoptotic (%): 83%
  Population Fragmented Nuclei (%): 17%
  Population Healthy Nuclei (%): 74%
  Population Hoechst High Intensity Objects (%): 1%
  Population Membrane Permeable-Phenotype (%): 5%
  Population Mitochondria Different-Phenotype (%): 3%
  Population Mitotic Cells (%): 16%
  Population Normal (%): 98%
  Population Pyknosed Nuclei (%): 7%
  Population Tubulin-Different-Phenotype (%): 2%
  Total Cell Count: 409
[10]
  Population Apoptotic (%): 87%
  Population Fragmented Nuclei (%): 28%
  Population Healthy Nuclei (%): 60%
  Population Hoechst High Intensity Objects (%): 0%
  Population Mitotic Cells (%): 12%
  Population Normal (%): 99%
  Population Pyknosed Nuclei (%): 11%
  Population Tubulin-Different-Phenotype (%): 3%
  Total Cell Count: 211
[11]
  Population Apoptotic (%): 70%
  Population Fragmented Nuclei (%): 43%
  Population Healthy Nuclei (%): 8%
  Population Hoechst High Intensity Objects (%): 21%
  Population Membrane Permeable-Phenotype (%): 46%
  Population Mitochondria Different-Phenotype (%): 20%
  Population Mitotic Cells (%): 29%
  Population Normal (%): 78%
  Population Pyknosed Nuclei (%): 47%
  Population Tubulin-Different-Phenotype (%): 26%
  Total Cell Count: 230
[12]
  Population Apoptotic (%): 73%
  Population Fragmented Nuclei (%): 50%
  Population Healthy Nuclei (%): 15%
  Population Hoechst High Intensity Objects (%): 15%
  Population Membrane Permeable-Phenotype (%): 57%
  Population Mitochondria Different-Phenotype (%): 42%
  Population Mitotic Cells (%): 26%
  Population Normal (%): 84%
  Population Pyknosed Nuclei (%): 33%
  Population Tubulin-Different-Phenotype (%): 57%
  Total Cell Count: 105
